In ChEMBL document CHEMBL3997769, “Discovery and preclinical evaluation of 7-benzyl-N-(substituted)-pyrrolo[3,2-d]pyrimidin-4-amines as single agents with microtubule targeting effects along with triple-acting angiokinase inhibition as antitumor agents” (Bioorg Med Chem, 2017):
Active and inactive are the calls of the source. The rule behind the calls is not given here.

What was measured:
[1] = Inhibition of bovine brain tubulin assembly preincubated for 15 mins followed by GTP addition measured for 20 mins by spectrophotometric method; parameters: species or system Bos taurus
[2] = test system: Chorioallantoic membrane; assay: Antiangiogenic activity in Leghorn chicken egg chorioallantoic membrane assessed as inhibition of human VEGF-165/bFGF-induced blood vessels formation measured after 40 hrs by microscopic method; format: functional, tissue-based; details: Gallus gallus
[3] = test system: A-431; assay: Cytotoxicity against human A431 cells; format: functional, cell-based
[4] = Toxicity in Balb/cJ mouse assessed as body weight loss administered once weekly measured every 2 days during compound dosing; details: in vivo
Method in brief: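 Female BALB/cJ mice, 8 weeks old, carrying orthotopic 4T1-Luc2-GFP allografts (7,500 cells in mammary fat pad #4). IP dosing at 1 mg/kg once weekly began one week after implantation, in 5% Pharmasolve/5% Solutol HS in normal saline. Body weight was reported as percent change at day 40 from starting weight, vs untreated controls, n = 9–10, by one-way ANOVA.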

[5] = test system: 4T1; assay: Antitumor activity against luciferase/GFP-tagged mouse 4T1 cells implanted in Balb/CJ mouse assessed as reduction in primary tumor growth at 1 mg/kg, ip administered once in a week; format: functional, organism-based
[6] = test system: Mus musculus; assay: Toxicity in Balb/cJ mouse implanted with luciferase/GFP-tagged mouse 4T1 cells assessed as body weight gain at 1 mg/kg, ip administered once weekly measured at day 40 post dose; format: organism-based; details: in vivo
[7] = test system: 4T1; assay: Antitumor activity against luciferase/GFP-tagged mouse 4T1 cells implanted in Balb/cJ mouse assessed as reduction in lung metastasis at 1 mg/kg, ip administered once weekly by fluorescence microscopic method; format: functional, organism-based
Method in brief: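 Orthotopic 4T1-Luc2-GFP allograft in the mammary fat pad of female BALB/cJ mice; IP treatment in 5% Pharmasolve/5% Solutol HS in saline began one week after implantation. At study end, lungs were excised from mice euthanized under isoflurane and imaged with a GFP-filter fluorescence dissecting microscope; GFP-positive metastases per lung counted. n = 9-10.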

IC50 [1] [µM]	SMILES	IC50 [2] [µM]	IC50 [3] [µM]	MTD at 48 h [4] [mg/kg]	Activity [5]	Activity [6]	Activity [7]
> 20	COc1ccc(Nc2nc(C)nc3c(Cc4ccccc4)cn(C)c23)cc1	8.7	2.3	–	–	–	–
–	COc1cccc2c1C(=O)c1c(O)c3c(c(O)c1C2=O)C[C@@](O)(C(=O)CO)C[C@@H]3O[C@H]1C[C@H](N)[C@H](O)[C@H](C)O1 [DOXORUBICIN]	–	–	1	inactive	Toxic	Active
